Assays:
Staphylococcus aureus = assay: Antibacterial activity against Staphylococcus aureus assessed as inhibition of microbial growth incubated for 18 to 22 hrs by broth microdilution method; type: functional
Outline: (§1)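 Broth microdilution in Mueller-Hinton II broth following NCCLS recommendations; compounds dissolved in DMSO.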

Staphylococcus warneri = assay: Antibacterial activity against Staphylococcus warneri assessed as inhibition of microbial growth incubated for 18 to 22 hrs by broth microdilution method; type: functional; outline: as §1
Enterococcus faecalis = assay: Antibacterial activity against Streptococcus faecalis assessed as inhibition of microbial growth incubated for 18 to 22 hrs by broth microdilution method; type: functional; outline: as §1
Escherichia coli = assay: Antibacterial activity against Escherichia coli assessed as inhibition of microbial growth incubated for 18 to 22 hrs by broth microdilution method; type: functional; outline: as §1
Proteus mirabilis = assay: Antibacterial activity against Proteus mirabilis assessed as inhibition of microbial growth incubated for 18 to 22 hrs by broth microdilution method; type: functional; outline: as §1
Enterobacter = assay: Antibacterial activity against Enterobacter spp. assessed as inhibition of microbial growth incubated for 18 to 22 hrs by broth microdilution method; type: functional; outline: as §1
Klebsiella oxytoca = assay: Antibacterial activity against Klebsiella oxytoca assessed as inhibition of microbial growth incubated for 18 to 22 hrs by broth microdilution method; type: functional; outline: as §1
Candida albicans = assay: Antifungal activity against Candida albicans clinical isolates assessed as inhibition of microbial growth incubated for 24 hrs by broth microdilution method; type: functional
Outline: (§2)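 Twenty-two clinical Candida isolates (8 C. albicans, 4 C. glabrata, 3 C. tropicalis, 3 C. krusei, 2 C. parapsilosis, 2 C. sake) were identified by colony morphology and biochemistry and subcultured at 35 °C for purity. Compounds were dissolved in DMSO and tested by broth microdilution in Sabouraud dextrose broth per NCCLS/CLSI/EUCAST guidance. Values are geometric mean MIC per species (µg/mL).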

Nakaseomyces glabratus = assay: Antifungal activity against Candida glabrata clinical isolates assessed as inhibition of microbial growth incubated for 24 hrs by broth microdilution method; type: functional; outline: as §2
Candida tropicalis = assay: Antifungal activity against Candida tropicalis clinical isolates assessed as inhibition of microbial growth incubated for 24 hrs by broth microdilution method; type: functional; outline: as §2
Pichia kudriavzevii = assay: Antifungal activity against Candida krusei clinical isolates assessed as inhibition of microbial growth incubated for 24 hrs by broth microdilution method; type: functional; outline: as §2
Candida parapsilosis = assay: Antifungal activity against Candida parapsilosis clinical isolates assessed as inhibition of microbial growth incubated for 24 hrs by broth microdilution method; type: functional; conditions: Lodderomyces parapsilosis; outline: as §2
[Candida] sake = Antifungal activity against Candida sake clinical isolates assessed as inhibition of microbial growth incubated for 24 hrs by broth microdilution method; type: functional; conditions: Fermentozyma sake; outline: as §2
[1] = tested on: Streptococcus alpha-hemolyticus (Streptococcus sp.); assay: Antibacterial activity against Streptococcus Streptococcus alpha hemolyticus assessed as inhibition of microbial growth incubated for 18 to 22 hrs by broth microdilution method

Row | SMILES | MIC (Staphylococcus aureus) [µg/mL] | MIC (Staphylococcus warneri) [µg/mL] | MIC (Enterococcus faecalis) [µg/mL] | MIC (Escherichia coli) [µg/mL] | MIC (Proteus mirabilis) [µg/mL] | MIC (Enterobacter) [µg/mL] | MIC (Klebsiella oxytoca) [µg/mL] | MIC (Candida albicans) [µg/mL] | MIC (Nakaseomyces glabratus) [µg/mL] | MIC (Candida tropicalis) [µg/mL] | MIC (Pichia kudriavzevii) [µg/mL] | MIC (Candida parapsilosis) [µg/mL] | MIC ([Candida] sake) [µg/mL] | MIC [1] [µg/mL]
1 | O=C1CS/C(=N/N=C\c2ccccc2[N+](=O)[O-])N1 | ≥ 256 | ≥ 256 | ≥ 256 | ≥ 256 | ≥ 256 | ≥ 256 | ≥ 256 | 16 | 8 | 4 | 16 | 128 | 8 | ≥ 256
2 | O=C1CS/C(=N/N=C\c2ccccc2)N1 | ≥ 256 | ≥ 256 | ≥ 256 | ≥ 256 | ≥ 256 | ≥ 256 | ≥ 256 | 4 | 8 | 4 | 16 | 128 | 2 | ≥ 256
3 | CC(C)=C/C(C)=N\N=C1/NC(=O)CS1 | ≥ 256 | ≥ 256 | ≥ 256 | ≥ 256 | ≥ 256 | ≥ 256 | ≥ 256 | 2 | 2 | 8 | 2 | 2 | 4 | ≥ 256
4 | O=C1CS/C(=N/N=C\c2cccnc2)N1 | ≥ 256 | ≥ 256 | ≥ 256 | ≥ 256 | ≥ 256 | ≥ 256 | ≥ 256 | 8 | 8 | 16 | 16 | 16 | 16 | ≥ 256
5 | CCCC/C(C)=N\N=C1/NC(=O)CS1 | ≥ 256 | ≥ 256 | ≥ 256 | ≥ 256 | ≥ 256 | ≥ 256 | ≥ 256 | 2 | 2 | 32 | 2 | 4 | 2 | ≥ 256
6 | CC/C(C)=N\N=C1/NC(=O)CS1 | ≥ 256 | ≥ 256 | ≥ 256 | ≥ 256 | ≥ 256 | ≥ 256 | ≥ 256 | 8 | 2 | 2 | 2 | 2 | 2 | ≥ 256
7 | C/C(=N/N=C1\NC(=O)CS1)C1CC1 | ≥ 256 | ≥ 256 | ≥ 256 | ≥ 256 | ≥ 256 | ≥ 256 | ≥ 256 | 2 | 2 | 32 | 2 | 4 | 2 | ≥ 256
8 | C/C(=N/N=C1\NC(=O)CS1)c1ccsc1 | ≥ 256 | ≥ 256 | ≥ 256 | ≥ 256 | ≥ 256 | ≥ 256 | ≥ 256 | 8 | 8 | 8 | 16 | 8 | 16 | ≥ 256
9 | C/C(=N/N=C1\NC(=O)CS1)c1ccc(Cl)s1 | ≥ 256 | ≥ 256 | ≥ 256 | ≥ 256 | ≥ 256 | ≥ 256 | ≥ 256 | 8 | 8 | 8 | 16 | 8 | 16 | ≥ 256
10 | CCC/C(CC)=N\N=C1/NC(=O)CS1 | ≥ 256 | ≥ 256 | ≥ 256 | ≥ 256 | ≥ 256 | ≥ 256 | ≥ 256 | 2 | 2 | 16 | 2 | 4 | 2 | ≥ 256
11 | C/C(=N/N=C1\NC(=O)CS1)c1cccc([N+](=O)[O-])c1 | ≥ 256 | ≥ 256 | ≥ 256 | ≥ 256 | ≥ 256 | ≥ 256 | ≥ 256 | 2 | 4 | 2 | 4 | 2 | 2 | ≥ 256
12 | C/C(=N/N=C1\NC(=O)CS1)c1cc2ccccc2oc1=O | ≥ 256 | ≥ 256 | ≥ 256 | ≥ 256 | ≥ 256 | ≥ 256 | ≥ 256 | 256 | 16 | 256 | 256 | 256 | 256 | ≥ 256
13 | C/C(=N/N=C1\NC(=O)CS1)c1ccc([N+](=O)[O-])cc1 | ≥ 256 | ≥ 256 | ≥ 256 | ≥ 256 | ≥ 256 | ≥ 256 | ≥ 256 | 4 | 8 | 8 | 4 | 16 | 16 | ≥ 256
14 | C/C(=N/N=C1\NC(=O)CS1)C1CCCCC1 | ≥ 256 | ≥ 256 | ≥ 256 | ≥ 256 | ≥ 256 | ≥ 256 | ≥ 256 | 8 | 8 | 16 | 16 | 16 | 16 | ≥ 256
15 | O=C1CSC(NN=C2CCCCCC2)=N1 | ≥ 256 | ≥ 256 | ≥ 256 | ≥ 256 | ≥ 256 | ≥ 256 | ≥ 256 | 8 | 8 | 8 | 8 | 8 | 8 | ≥ 256
16 | O=C1CSC(NN=C2CCCCC2)=N1 | ≥ 256 | ≥ 256 | ≥ 256 | ≥ 256 | ≥ 256 | ≥ 256 | ≥ 256 | 64 | 64 | 64 | 256 | 256 | 256 | ≥ 256
17 | CCCCCC/C(C)=N\N=C1/NC(=O)CS1 | ≥ 256 | ≥ 256 | ≥ 256 | ≥ 256 | ≥ 256 | ≥ 256 | ≥ 256 | 2 | 2 | 2 | 16 | 16 | 16 | ≥ 256
18 | O=C1CS/C(=N/N=C\c2ccccn2)N1 | ≥ 256 | ≥ 256 | ≥ 256 | ≥ 256 | ≥ 256 | ≥ 256 | ≥ 256 | 2 | 8 | 2 | 4 | 2 | 2 | ≥ 256
19 | CC1CCC(=N/N=C2\NC(=O)CS2)CC1 (stereo not drawn) | ≥ 256 | ≥ 256 | ≥ 256 | ≥ 256 | ≥ 256 | ≥ 256 | ≥ 256 | 16 | 16 | 16 | 16 | 16 | 16 | ≥ 256
20 | O=C1CS/C(=N/N=C\c2cccs2)N1 | ≥ 256 | ≥ 256 | ≥ 256 | ≥ 256 | ≥ 256 | ≥ 256 | ≥ 256 | 256 | 256 | 256 | 256 | 256 | 256 | ≥ 256
21 | O=C1CS/C(=N/N=C\c2ccc([N+](=O)[O-])cc2)N1 | ≥ 256 | ≥ 256 | ≥ 256 | ≥ 256 | ≥ 256 | ≥ 256 | ≥ 256 | 16 | 8 | 4 | 8 | 4 | 8 | ≥ 256
22 | C/C(=N/N=C1\NC(=O)CS1)c1ccncc1 | ≥ 256 | ≥ 256 | ≥ 256 | ≥ 256 | ≥ 256 | ≥ 256 | ≥ 256 | 16 | 16 | 8 | 16 | 256 | 256 | ≥ 256
